Data set [1] concerns Human immunodeficiency virus 1. In words: Antiviral activity against HIV-1 NL4-3 assessed as reduction in viral infectivity in human TZM-bl cells after 48 hrs by firefly luciferase reporter gene assay. The following applies: Human immunodeficiency virus 1, NL4-3, TZM-bl. The data set is classed as functional, organism-based. A digest of the protocol: (§1)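 Single-round infectivity of VSV-G pseudotyped HIV-1 (pDHIV3-GFP, NL4-3 genes minus nef/env) made in transfected HEK293T producer cells. Compounds added to producers 4 h post-transfection; virions harvested at 24 h, filtered, normalized by p24 ELISA. TZM-bl cells (10,000/well) infected with 500 pg p24/well in triplicate for 48 h; LTR-driven firefly luciferase luminescence read. EC50 derived from concentration series.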
(A reporter such as luciferase makes a cellular process visible.)

The subject of data set [2] is HEK293FT. In words: Binding affinity to HIV-1 FSS RNA transfected in HEK293FT cells at 50 uM after 36 hrs by Renilla/firefly luciferase reporter gene assay. Format: cell-based. The settings on record: Human immunodeficiency virus 1. The gist of the method:
(§2)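 HEK293FT cells (1.5 × 10^4/well) transiently transfected with pDualHIV(−1) or in-frame pDualHIV(0) Rluc–FSS–Fluc plasmid (0.2 μg). Compound (0–50 μM) added 5 h later, in triplicate, for 36 h at 37 °C. Fluc/Rluc ratio from lysate, expressed relative to untreated transfected cells (100%). Error is SEM.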

The nature of data set [3]: Cytotoxicity against HEK293FT cells assessed as cell viability at <60 uM after 24 hrs by WST-1 assay. The data set is classed as cell-based. The settings on record: human. A digest of the protocol: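 HEK293FT cells at 80% confluence in DMEM/10% FBS exposed to compound (up to 0.5 mM) or a water control, in triplicate, for 24 h at 37 °C. WST-1 reagent then added for 2 h. Absorbance at 450 minus 690 nm, blank-corrected, plotted against concentration. Error is SD of three measurements.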
On the technique in general: Tetrazolium assays rely on reduction of a dye to a coloured formazan, in cell work by metabolically active cells.

For data set [4], the system named is Human immunodeficiency virus 1. Briefly: Antiviral activity against HIV-1 NL4-3 infected in TZM-bl cells after 24 hrs.
Data set [5] in a line: Selectivity ratio of KD for yeast tRNA to KD for HIV-1 FSS RNA. A digest of the protocol: (§3)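 Ratios of fluorescence-titration KD values (20 mM HEPES, 150 mM NaCl; compound 1 μM): KD for FSS DNA or total yeast tRNA divided by KD for HIV-1 FSS RNA.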
Data set [6] concerns Human immunodeficiency virus 1. Briefly: Antiviral activity against HIV-1 NL4-3 assessed as reduction in viral production […] after 24 hrs by fluorescence microscopy. The data set is classed as functional, organism-based. The gist of the method:
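HEK293T producer cells transfected with GFP-marked pseudotyped HIV-1 vector plus VSV-G and treated with compound 4 h after transfection. Proviral GFP expression imaged by fluorescence microscopy 24 h after treatment, before virions were harvested.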

A short description of data set [7]: Binding affinity to FSS DNA (unknown origin) after 10 mins by fluorescence titration analysis. The gist of the method: (§4)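 Solution fluorescence titration in 20 mM HEPES, 150 mM NaCl. Compound at 1 μM, titrated with unlabeled HIV-1 FSS RNA (10 μM stock), FSS DNA or yeast tRNA (40 μM stocks). 10 min equilibration after each addition. Quenching of benzo[g]quinoline fluorescence read in triplicate 1 min apart, corrected for dilution; KD from saturable quenching. Error is SD.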

The subject of data set [8] is Human immunodeficiency virus 1. Briefly: Binding affinity to HIV-1 FSS RNA in 20 mM HEPES buffer assessed as association rate by surface plasmon resonance analysis in presence of 150 mM NaCl, 5 mM MgCl2 and 0.005 % tween-20. The gist of the method:
(§5)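 SPR with HIV-1 FSS RNA captured on low-density (~300 RU) and high-density (~1200 RU) chips. Compound flowed at 50 μL/min in 20 mM HEPES, 150 mM NaCl, 5 mM MgCl2, 0.005% Tween-20. 0.5 or 1 M NaCl regeneration as needed. Each concentration injected at least twice. Kinetic constants and KD from individual fits of reference-subtracted sensorgrams.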
A general note: In SPR one partner is held on a chip, and binding of the other changes the refractive index at the surface.

Data set [9] in a line: Cellular uptake in nucleus of HEK293FT cells at 50 uM measured for 12 hrs by fluorescence microscopy. Format: ADME, cell-based. The following applies: human.
Data set [10] relates to Human immunodeficiency virus 1. In words: Binding affinity to HIV-1 FSS RNA in HBS buffer at pH 7.4 assessed as association rate by surface plasmon resonance analysis. A digest of the protocol: (§6)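 RNA captured on SPR chips at low (~300 RU) and high (~1200 RU) density, each measured once. Compound flowed in HBS (0.01 M HEPES, 0.150 M NaCl, pH 7.4) at 60 μL/min over at least five concentrations, each injected at least twice. A 20 s 0.5 or 1 M NaCl pulse regenerated the chip where needed. Reference-subtracted, blank-corrected sensorgrams (association plus dissociation) were globally fit to 1:1 Langmuir; error is standard error of the fit.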

Data set [11] is described as follows: Binding affinity to yeast tRNA after 10 mins by fluorescence titration analysis. More on the design: species or system Saccharomyces cerevisiae. The gist of the method:
as §4

The nature of data set [12]: Binding affinity to HIV-1 FSS RNA in 20 mM HEPES buffer by surface plasmon resonance analysis in presence of 150 mM NaCl, 5 mM MgCl2 and 0.005 % tween-20. More on the design: species or system Human immunodeficiency virus 1. A digest of the protocol:
as §5

The nature of data set [13]: (§7) Binding affinity to HIV-1 FSS RNA in HBS buffer at pH 7.4 assessed as dissociation rate by surface plasmon resonance analysis. More on the design: species or system Human immunodeficiency virus 1. The gist of the method: as §6
A short description of data set [14]: Binding affinity to HIV-1 FSS RNA in 20 mM HEPES buffer assessed as dissociation rate by surface plasmon resonance analysis in presence of 150 mM NaCl, 5 mM MgCl2 and 0.005 % tween-20. Also noted: species or system Human immunodeficiency virus 1. The gist of the method: as §5
Data set [15] in a line: Selectivity ratio of KD for FSS DNA (unknown origin) to KD for HIV-1 FSS RNA. A digest of the protocol: as §3
The nature of data set [16]: Cellular uptake in cytoplasm of HEK293FT cells at 50 uM measured for 12 hrs by fluorescence microscopy. The data set is classed as ADME, cell-based. The settings on record: human.
Data set [17] can be described thus: Binding affinity to HIV-1 FSS RNA after 10 mins by fluorescence titration analysis. Also noted: species or system Human immunodeficiency virus 1. A digest of the protocol:
as §4

For data set [18], the system named is Human immunodeficiency virus 1. Briefly: Increase in HIV-1 NL4-3 reverse transcriptase p66/51 level at 10 to 40 uM by Western blotting analysis. Format: functional, organism-based. A digest of the protocol: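 Pseudotyped virions from compound-treated producer cells, equal loads by p24 ELISA, pelleted through 20% sucrose at 100,000g. Western blot for RT and p24. Densitometry of nonsaturated bands gave p160/(p66+p51) and total RT/p24 ratios.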

Data set [19] concerns HEK293FT. Briefly: Binding affinity to HIV-1 FSS RNA transfected in HEK293FT cells after 36 hrs by Renilla/firefly luciferase reporter gene assay. Format: cell-based. The settings on record: Human immunodeficiency virus 1. A digest of the protocol: as §2
Data set [20] can be described thus: Binding affinity to HIV-1 FSS RNA in HBS buffer at pH 7.4 by surface plasmon resonance analysis. Also noted: species or system Human immunodeficiency virus 1. The gist of the method:
as §6

Data set [21] has as its system Human T-lymphotropic virus 2. Briefly: Binding affinity to HTLV-2 FSS RNA up to 3 uM by surface plasmon resonance analysis.
Data set [22] deals with Human immunodeficiency virus 1. Briefly: Antiviral activity against HIV-1 NL4-3 assessed as reduction in viral infectivity in human TZM-bl cells at 20 uM after 48 hrs by firefly luciferase reporter gene assay. More on the design: scale not given: the % may be the effect or the level left. Format: functional. The gist of the method:
as §1

Data set [23] has as its system HEK293FT. Briefly: Binding affinity to HTLV-2 FSS RNA transfected in HEK293FT cells at 1 to 50 uM after 36 hrs by Renilla/firefly luciferase reporter gene assay. The data set is classed as cell-based. The settings on record: Human T-lymphotropic virus 2. The gist of the method: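 HEK293FT cells transiently transfected with pDualHTLV-2(−1) (Fluc made only via −1 frameshift at the HTLV-2 site) and treated 5 h later with compound (0–50 μM) in triplicate for 36 h at 37 °C. Fluc/Rluc ratio from lysate, relative to untreated transfected cells. Error is SEM.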

The test system of data set [24] is Human immunodeficiency virus 1. The description is as §7. The gist of the method: as §6
Data set [25] has as its system Human immunodeficiency virus 1. In words: Antiviral activity against HIV-1 NL4-3 assessed as reduction in viral infectivity in human TZM-bl cells at 40 uM after 48 hrs by firefly luciferase reporter gene assay. The data set is classed as functional.
Data set [26] is described as follows: Binding affinity to HIV-1 FSS RNA. More on the design: species or system Human immunodeficiency virus 1.

The source made the active and inactive calls. No cut-off for these calls is given here.

With `CCc1nc2cc3ccccc3cc2cc1C(=O)N[C@@H](C/C=C\C[C@H](NC(=O)c1cc2cc3ccccc3cc2nc1CC)C(=O)N1CCC[C@H]1C(=O)N[C@@H](Cc1ccccc1)C(=O)NCCCN)C(=O)N1CCC[C@H]1C(=O)N[C@@H](Cc1ccccc1)C(=O)NCCCN`, the concentration for a half-maximal effect (EC50) – broadly, the midpoint of the concentration-response curve – in data set [1] is 3900 nM. Besides, the Activity in the data set on HEK293FT [2] is greater than 50%; in data set [3] it was “Non-toxic”; in [6], “Dose-dependent effect”; with HEK293FT [19], “Dose-dependent effect”; in data set [22] it was greater than 90%. Also, the outcome in [4] and in data set [18] was Active. Moreover, the Ratio in [5] was 5; in data set [15] it was 4. The Kd in [7] was found to be 265 nM; in [11], 334 nM; in data set [12] it was 71 nM; in data set [14], 1.35 ×10⁻³ /s; in data set [17], 66 nM; in data set [20] (read-out: Kd), 102 nM. The results for the Ka in [8] and in data set [10] were 2.17 ×10⁴ /M/s and 4.25 ×10⁴ /M/s, respectively. Besides, the Drug uptake result in data set [9] and in [16] was “Active” in each case. In data set [13], the “Dissociation rate constant (koff)” value came out at 4.11 ×10⁻³ /s. In addition, the result (in data set [21]; in the data set with HEK293FT [23]) was inactive.
Regarding `NCCCNC(=O)[C@H](Cc1ccccc1)NC(=O)[C@@H]1CCCN1C(=O)[C@@H](N)C/C=C/C[C@H](N)C(=O)N1CCC[C@H]1C(=O)N[C@@H](Cc1ccccc1)C(=O)NCCCN`, the result (in the data set with HEK293FT [2]; in [10]; in data set [24]; in the data set on HEK293FT [19]; in data set [21]) was inactive. The Kd result in data set [20] was “Not Active”. In data set [25], the result was Active.
Turning to `CC(C)(C)NC(=O)[C@@H]1CN(Cc2cccnc2)CCN1C[C@@H](O)C[C@@H](Cc1ccccc1)C(=O)N[C@H]1c2ccccc2C[C@H]1O` [INDINAVIR], in data set [1], the EC50 turned out to be 14.8 nM.
In the case of `CCc1nc2cc3ccccc3cc2cc1C(=O)N[C@@H](C/C=C/C[C@H](NC(=O)c1cc2cc3ccccc3cc2nc1CC)C(=O)N1CCC[C@H]1C(=O)N[C@@H](Cc1ccccc1)C(=O)NCCCN)C(=O)N1CCC[C@H]1C(=O)N[C@@H](Cc1ccccc1)C(=O)NCCCN`, the EC50 in data set [1] came out at 25600 nM. Further, the Activity in the data set on HEK293FT [2] was greater than 50%; in data set [3] it was “Non-toxic”; in [6] it was “Dose-dependent effect”; with HEK293FT [19] it was “Dose-dependent effect”; in data set [25] it was greater than 90%. The outcome in [4] and in data set [18] was Active. Besides, in data set [5], the Ratio stood at 2.14. Also, the Kd worked out at 118 nM in [7]; 217 nM in data set [11]; 96 nM in data set [12]; 3.46 ×10⁻³ /s in data set [14]; 101 nM in [17]; 89 nM in data set [20] (read-out: Kd). The results for the Ka in data set [8] and in [10] were 3.68 ×10⁴ /M/s and 3.99 ×10⁴ /M/s, respectively. For the same compound, the Drug uptake entry in [9] and in data set [16] was “Active” throughout. The “Dissociation rate constant (koff)” value in data set [13] is on record as 3.75 ×10⁻³ /s. Further, the result (in data set [21]; in the data set with HEK293FT [23]) was inactive.
Compound `CN(C)CCCNC(=N)c1ccc(C(=N)NCCCN(C)C)cc1` showed a Kd in data set [26] of 360000 nM.
For the compound `CCc1nc2cc3ccccc3cc2cc1C(=O)N[C@@H](C/C=C/C[C@H](N)C(=O)N1CCC[C@H]1C(=O)N[C@@H](Cc1ccccc1)C(=O)NCCCN)C(=O)N1CCC[C@H]1C(=O)N[C@@H](Cc1ccccc1)C(=O)NCCCN`, the Ka in [10] turned out to be 7.71 ×10³ /M/s. For the same compound, in data set [13], the “Dissociation rate constant (koff)” value is given as 1.63 ×10⁻¹ /s. The Kd in data set [20] (read-out: Kd) amounted to 20700 nM. In addition, the result in data set [21] was inactive.
